According to ChEMBL document CHEMBL1153913, “5-Arylidene-2-phenylimino-4-thiazolidinones as PTP1B and LMW-PTP inhibitors” (Bioorg Med Chem, 2009):

Experiments:
[1] = target: T1, Low molecular weight phosphotyrosine protein phosphatase (Saccharomyces cerevisiae S288c, UniProt P40347); test: Inhibition of Saccharomyces cerevisiae Ltp1
T1 sequence (P40347 whole entry): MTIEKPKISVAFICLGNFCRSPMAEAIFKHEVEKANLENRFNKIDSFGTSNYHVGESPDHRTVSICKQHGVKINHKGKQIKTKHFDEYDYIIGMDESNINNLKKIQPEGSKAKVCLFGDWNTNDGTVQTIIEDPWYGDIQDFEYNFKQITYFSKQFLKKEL
How it was run: (§1)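 p-Nitrophenylphosphate hydrolysis at 37 °C in pH 7.0 buffer with 0.075 M β,β-dimethylglutarate, 1 mM EDTA and 5 mM DTT. The enzyme was added to start the reaction, which was stopped with 1 M KOH. Released p-nitrophenolate was read at 400 nm. Initial rates were measured in triplicate with substrate fixed at each PTP's Km. IC50 was fitted from Vi/V0 = IC50/(IC50+[I]).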

[2] = target: T2, Tyrosine-protein phosphatase non-receptor type 1 (Homo sapiens, UniProt P18031); test: Inhibition of GST-tagged human PTP1B; how it was run: as §1
T2 sequence (P18031 whole entry): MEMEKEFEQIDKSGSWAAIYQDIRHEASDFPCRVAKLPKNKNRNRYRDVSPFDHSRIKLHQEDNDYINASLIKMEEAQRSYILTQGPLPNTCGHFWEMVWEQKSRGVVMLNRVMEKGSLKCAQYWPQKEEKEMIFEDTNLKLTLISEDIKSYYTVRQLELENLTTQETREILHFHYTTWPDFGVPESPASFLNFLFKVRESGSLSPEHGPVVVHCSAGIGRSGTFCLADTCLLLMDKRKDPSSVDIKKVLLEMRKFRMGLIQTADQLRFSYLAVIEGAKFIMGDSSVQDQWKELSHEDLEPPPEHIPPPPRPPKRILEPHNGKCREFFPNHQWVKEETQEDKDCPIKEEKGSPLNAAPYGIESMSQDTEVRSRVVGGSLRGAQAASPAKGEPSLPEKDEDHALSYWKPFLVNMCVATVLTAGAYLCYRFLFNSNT

[3] = target: T3, Low molecular weight phosphotyrosine protein phosphatase (Homo sapiens, UniProt P24666); test: Inhibition of GST-tagged human LMW PTP1B IF1 isoform; how it was run: as §1
T3 sequence (P24666 whole entry): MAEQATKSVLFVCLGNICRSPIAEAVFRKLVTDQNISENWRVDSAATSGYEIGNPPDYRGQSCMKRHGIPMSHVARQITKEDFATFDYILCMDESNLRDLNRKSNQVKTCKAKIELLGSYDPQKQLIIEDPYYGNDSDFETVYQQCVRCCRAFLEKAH

[4] = target: Low molecular weight PTP, IF2 isoform (Homo sapiens); test: Inhibition of GST-tagged human LMW PTP1B IF2 isoform

How did the IC50 [1] turn out when `O=C(O)c1ccc(CN2C(=O)/C(=C/c3cccc4ccccc34)S/C2=N\c2ccccc2)cc1` was run?
Its IC50 is > 500 µM.

What about the IC50 [2] of the same compound?
Its IC50 is 14 µM.

How did the IC50 [1] turn out when `O=C(O)c1ccc(CN2C(=O)/C(=C/c3cccc(OCc4ccccc4)c3)S/C2=N\c2ccccc2)cc1` was run?
Its IC50 is 12.9 µM.

And the IC50 [2]?
The IC50 was 3.8 µM.

How did the IC50 [3] turn out when `O=C(O)c1ccc(CN2C(=O)/C(=C/c3cccc(O)c3)S/C2=N\c2ccccc2)cc1` was run?
Its IC50 is 62.5 µM.

What about the IC50 [1] of the same compound?
Its IC50 is > 250 µM.

And the IC50 [4]?
The IC50 was > 250 µM.

And the IC50 [2]?
Its IC50 is 35.4 µM.

What does the source list for `O=C(O)c1ccc(CN2C(=O)/C(=C/c3ccc(OCc4ccccc4)cc3)S/C2=N\c2ccccc2)cc1`?
IC50 [1]: 15.9 µM; IC50 [2]: 1.1 µM

With `O=C(O)c1ccc(CN2C(=O)/C(=C/c3cccc(Oc4ccccc4)c3)S/C2=N\c2ccccc2)cc1` as the compound, how does the IC50 [1] read?
The IC50 was 11.1 µM.

And the IC50 [2]?
Its IC50 is 1.9 µM.

Which results are given for `COc1ccc(/C=C2\S/C(=N\c3ccccc3)N(Cc3ccc(C(=O)O)cc3)C2=O)cc1O`?
IC50 [1]: > 250 µM; IC50 [2]: 32.1 µM

Which results are given for `O=C(O)c1ccc(CN2C(=O)/C(=C/c3ccc(O)c(C(=O)O)c3)S/C2=N\c2ccccc2)cc1`?
IC50 [1]: 345 µM; IC50 [2]: 19.5 µM

Which results are given for `O=C(O)c1ccc(CN2C(=O)/C(=C/c3ccc(Oc4ccccc4)cc3)S/C2=N\c2ccccc2)cc1`?
IC50 [1]: 6.3 µM; IC50 [2]: 1.1 µM

For `O=C(O)c1ccc(CN2C(=O)/C(=C/c3ccc4ccccc4c3)S/C2=N\c2ccccc2)cc1`, which IC50 [3] is on record?
Its IC50 is 3.7 µM.

What about the IC50 [1] of the same compound?
Its IC50 is 27.6 µM.

What about the IC50 [4] of the same compound?
The IC50 was 13.8 µM.

What about the IC50 [2] of the same compound?
The IC50 was 1.9 µM.

How did the IC50 [3] turn out when `O=C(O)c1ccc(CN2C(=O)/C(=C/c3ccc(O)cc3)S/C2=N\c2ccccc2)cc1` was run?
Its IC50 is 47.7 µM.

What about the IC50 [1] of the same compound?
The IC50 was 195 µM.

What about the IC50 [4] of the same compound?
Its IC50 is 270 µM.

And the IC50 [2]?
Its IC50 is 30.1 µM.

With `COc1cc(/C=C2\S/C(=N\c3ccccc3)N(Cc3ccc(C(=O)O)cc3)C2=O)ccc1O` as the compound, how does the IC50 [1] read?
Its IC50 is > 250 µM.

And the IC50 [2]?
The IC50 was 33.7 µM.
